The values that follow come from PubChem BioAssay AID623966 (The Scripps Research Institute Molecular Screening Center, 2012).

SMILES strings stand for the structures. Where “and” joins values, the source holds several entries; their conditions need not be identical. Equal values may be shown once. Calls of active or inactive are those of the source.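 Rule for the calls: active = compounds that push a bacterial single-strand DNA binding protein off labeled DNA, with IC50 up to 50 micromolar; inactive = the rest.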 Bounds are passed on as bounds.

This test deals with Single-stranded DNA-binding protein (Escherichia coli (strain K12)) (UniProt P0AGE0). Put plainly: E. coli SSB-ssDNA binding disruption – biochemical, fluorescence polarization, selectivity assay for HCV NS3 helicase inhibitor project, late-stage follow-up (AID 623966). As to conditions: E. coli SSB / Cy5-dT15 DNA. An outline of the steps: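 Medium: MOPS pH 7.5 buffer with MgCl2, BSA, Tween20, DTT; Test system: E. coli SSB with Cy5-dT15 oligo; Input: 20 nM E. coli SSB per well, final; Control set: no-enzyme wells and 200 nM dT20 competitor; Evaluation: percent displacement and IC50 from dose-response fits; Technique: Cy5 fluorescence polarization.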
Sequence of Single-stranded DNA-binding protein (Escherichia coli (strain K12)) (P0AGE0 whole entry, looked up): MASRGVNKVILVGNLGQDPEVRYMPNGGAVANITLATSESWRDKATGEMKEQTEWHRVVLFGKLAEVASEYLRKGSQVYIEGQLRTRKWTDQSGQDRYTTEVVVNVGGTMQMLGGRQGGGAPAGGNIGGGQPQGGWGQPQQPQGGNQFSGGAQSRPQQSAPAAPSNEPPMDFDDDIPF
One may read the IC50 as the concentration that inhibits the measured activity by half. For `Cc1ccc2nc(-c3ccc4nc(-c5ccc(NC(=O)c6ccc(F)cc6)cc5)sc4c3)sc2c1S(=O)(=O)O`, the IC50 was 14 µM. As to `Cc1ccc2nc(-c3ccc(NC(=O)c4ccc(NC(=O)c5ccc(N)cc5)cc4)cc3)sc2c1S(=O)(=O)O`, the IC50 is 17 µM. The figure for `Cc1ccc2nc(-c3ccc4nc(-c5ccc(NC(=O)c6ccc7nc(-c8ccc(NC(=O)OCC9c%10ccccc%10-c%10ccccc%109)cc8)sc7c6)cc5)sc4c3)sc2c1S(=O)(=O)O` is 5 µM; for `Cc1ccc2nc(-c3ccc4nc(-c5ccc(NC(=O)Nc6ccc(C(F)(F)F)cc6)cc5)sc4c3)sc2c1S(=O)(=O)O` it is 15 µM.

As for `COC(=O)c1ccc(C(=O)Nc2ccc(-c3nc4ccc(-c5nc6ccc(C)c(S(=O)(=O)O)c6s5)cc4s3)cc2)cc1`, the IC50 was 2 µM. Next, `Cc1ccc2nc(-c3ccc4nc(-c5ccc(NC(=O)c6ccc(C(F)(F)F)c(F)c6)cc5)sc4c3)sc2c1S(=O)(=O)O`: 10 µM; `Cc1ccc2nc(-c3ccc(NC(=O)c4ccc(NC(=S)Nc5ccccc5)cc4)cc3)sc2c1S(=O)(=O)O`: 23 µM; `Cc1ccc2nc(-c3ccc4nc(-c5ccc(NC(=O)c6ccc(Cl)cc6)cc5)sc4c3)sc2c1S(=O)(=O)O`: 46 µM. Next, `Cc1ccc2nc(-c3ccc4nc(-c5ccc(NC(=O)c6ccc(C(F)(F)F)cc6)cc5)sc4c3)sc2c1S(=O)(=O)O`: 4 µM; `Cc1ccc2nc(-c3ccc4nc(-c5ccc(NC(=O)c6cccc7ccccc67)cc5)sc4c3)sc2c1S(=O)(=O)O`: 9 µM. Next, `Cc1ccc2nc(-c3ccc4nc(-c5ccc(N(C)C(=O)c6ccc7ccccc7c6)cc5)sc4c3)sc2c1S(=O)(=O)O`: 9 µM; `Cc1ccc2nc(-c3ccc4nc(-c5ccc(NC(=O)c6cccc(C(F)(F)F)c6)cc5)sc4c3)sc2c1S(=O)(=O)O`: > 100 µM (inactive); `Cc1ccc2nc(-c3ccc4nc(-c5ccc(NC(=O)c6ccccc6)cc5)sc4c3)sc2c1S(=O)(=O)O`: 4 µM. Consider `Cc1ccc(NC(=O)Nc2ccc(-c3nc4ccc(-c5nc6ccc(C)c(S(=O)(=O)O)c6s5)cc4s3)cc2)cc1`, for which the IC50 is 10 µM.

As for `Cc1ccc2nc(-c3ccc4nc(-c5ccc(NC(=O)c6ccc(NC(=O)OCC7c8ccccc8-c8ccccc87)cc6)cc5)sc4c3)sc2c1S(=O)(=O)O`, the IC50 is > 100 µM (inactive). For `Cc1ccc2nc(-c3ccc4nc(-c5ccc(NCc6ccccc6)cc5)sc4c3)sc2c1S(=O)(=O)O`, the IC50 is 5 µM. Next, `Cc1ccc2nc(-c3ccc4nc(-c5ccc(NC(=O)c6cccnc6)cc5)sc4c3)sc2c1S(=O)(=O)O`: > 100 µM (inactive). Next, `Cc1ccc2nc(-c3ccc4nc(-c5ccc(NC(=O)c6ccc(C(C)(C)C)cc6)cc5)sc4c3)sc2c1S(=O)(=O)O`: 32 µM; `COc1ccc(NC(=O)Nc2ccc(-c3nc4ccc(-c5nc6ccc(C)c(S(=O)(=O)O)c6s5)cc4s3)cc2)cc1`: 4 µM; `Cc1ccc2nc(-c3ccc(NC(=O)c4ccc(NC(=O)c5ccc(NC(=O)OCC6c7ccccc7-c7ccccc76)cc5)cc4)cc3)sc2c1S(=O)(=O)O`: 7 µM.

For `Cc1ccc2nc(-c3ccc4nc(-c5ccc(NC(=O)c6ccc(Br)cc6)cc5)sc4c3)sc2c1S(=O)(=O)O`, the IC50 is 27 µM. Turning to `Cc1ccc2nc(-c3ccc4nc(-c5ccc(NC(=S)Nc6ccccc6)cc5)sc4c3)sc2c1S(=O)(=O)O`, the IC50 is 7 µM.

Regarding `Cc1ccc2nc(-c3ccc4nc(-c5ccc(NC(=O)c6ccccc6C(F)(F)F)cc5)sc4c3)sc2c1S(=O)(=O)O`, the IC50 is 13 µM. The figure for `Cc1ccc2nc(-c3ccc(NC(=O)c4ccc(NS(=O)(=O)c5ccccc5)cc4)cc3)sc2c1S(=O)(=O)O` is > 100 µM (inactive). The figure for `Cc1ccc2nc(-c3ccc4nc(-c5ccc(NC(=O)c6cc(C(F)(F)F)ccc6F)cc5)sc4c3)sc2c1S(=O)(=O)O` is 12 µM; for `Cc1ccc2nc(-c3ccc4nc(-c5ccc(NC(=O)c6ccncc6)cc5)sc4c3)sc2c1S(=O)(=O)O` it is “inactive”; for `COc1ccc(C(=O)Nc2ccc(-c3nc4ccc(-c5nc6ccc(C)c(S(=O)(=O)O)c6s5)cc4s3)cc2)cc1` it is 2 µM. The figure for `Cc1ccc2nc(-c3ccc(NC(=O)c4ccc(NC(=O)c5ccc(C(F)(F)F)cc5)cc4)cc3)sc2c1S(=O)(=O)O` is 23 µM. In the case of `Cc1ccc2nc(-c3ccc4nc(-c5ccc(NC(=O)c6cccc(C(F)(F)F)c6F)cc5)sc4c3)sc2c1S(=O)(=O)O`, the IC50 entry was “inactive”. Next, `Cc1ccc2nc(-c3ccc4nc(-c5ccc(NC(=O)c6ccc7ccccc7c6)cc5)sc4c3)sc2c1S(=O)(=O)O`: 22 µM and 28 µM; `Cc1ccc2nc(-c3ccc(NC(=O)c4ccc(NC(=O)c5ccccc5)cc4)cc3)sc2c1S(=O)(=O)O`: “inactive”. Take `Cc1ccc2nc(-c3ccc4nc(-c5ccc(NC(=O)Nc6ccc(Cl)cc6)cc5)sc4c3)sc2c1S(=O)(=O)O`: the IC50 is 5 µM. Next, `CC(=O)Nc1ccc(-c2nc3ccc(-c4nc5ccc(C)c(S(=O)(=O)O)c5s4)cc3s2)cc1`: 17 µM; `Cc1ccc2nc(-c3ccc4nc(-c5ccc(NC(=O)c6c(F)cccc6C(F)(F)F)cc5)sc4c3)sc2c1S(=O)(=O)O`: 13 µM. Next, `Cc1ccc2nc(-c3ccc4nc(-c5ccc(NC(=O)c6ccc(CNC(=O)OCC7c8ccccc8-c8ccccc87)cc6)cc5)sc4c3)sc2c1S(=O)(=O)O`: “inactive”. The figure for `Cc1ccc2nc(-c3ccc(NC(=O)c4ccc(NC(=O)OCC5c6ccccc6-c6ccccc65)cc4)cc3)sc2c1S(=O)(=O)O` is 27 µM; for `Cc1ccc2nc(-c3ccc(NC(=O)c4ccc(NC(=O)Nc5ccccc5)cc4)cc3)sc2c1S(=O)(=O)O` it is 20 µM. On to `Cc1ccc(C(=O)Nc2ccc(-c3nc4ccc(-c5nc6ccc(C)c(S(=O)(=O)O)c6s5)cc4s3)cc2)cc1`, for which the IC50 is 5 µM. `Cc1ccc2nc(-c3ccc4nc(-c5ccc(NC(=O)c6ccc(N(C)C)cc6)cc5)sc4c3)sc2c1S(=O)(=O)O`: the IC50 is 4 µM. Next, `Cc1ccc2nc(-c3ccc4nc(-c5ccc(NC(=O)c6ccc7nc(-c8ccc(N)cc8)sc7c6)cc5)sc4c3)sc2c1S(=O)(=O)O`: 3 µM; `Cc1ccc2nc(-c3ccc4nc(-c5ccc(NC(=O)c6ccc(Cl)c(Cl)c6)cc5)sc4c3)sc2c1S(=O)(=O)O`: > 100 µM (inactive).

Consider `Cc1ccc2nc(-c3ccc4nc(-c5ccc(NC(=O)Nc6ccccc6)cc5)sc4c3)sc2c1S(=O)(=O)O`, for which the IC50 is 6 µM.

On to `Cc1ccc2nc(-c3ccc4nc(-c5ccc(NC(=O)c6cc(F)cc(C(F)(F)F)c6)cc5)sc4c3)sc2c1S(=O)(=O)O`, for which the IC50 was > 100 µM (inactive). For `Cc1ccc2nc(-c3ccc4nc(-c5ccc(NC(=O)c6cc(C(F)(F)F)cc(C(F)(F)F)c6)cc5)sc4c3)sc2c1S(=O)(=O)O`, the IC50 was 36 µM.

Consider `Cc1ccc2nc(-c3ccc4nc(-c5ccc(NC(=O)c6ccc(N)cc6)cc5)sc4c3)sc2c1S(=O)(=O)O`, for which the IC50 was 3 µM. Next, `COc1ccc(S(=O)(=O)Nc2ccc(-c3nc4ccc(-c5nc6ccc(C)c(S(=O)(=O)O)c6s5)cc4s3)cc2)cc1`: 10 µM; `Cc1ccc2nc(-c3ccc4nc(-c5ccc(NC(=O)c6cc(F)ccc6C(F)(F)F)cc5)sc4c3)sc2c1S(=O)(=O)O`: 14 µM; `Cc1ccc2nc(-c3ccc4nc(-c5ccc(NC(=O)Nc6ccc(F)cc6)cc5)sc4c3)sc2c1S(=O)(=O)O`: 11 µM. Regarding `Cc1ccc2nc(-c3ccc4nc(-c5ccc(NC(=O)c6cccc(Cl)c6)cc5)sc4c3)sc2c1S(=O)(=O)O`, the IC50 is > 100 µM (inactive).
